Measured values: the EternaBench riboswitch data

Test system: MS2 coat protein
Assay: apparent Kd, MS2 coat protein; higher = weaker binding; RNA-MaP array; FMN 200 µM where present
Outline: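 Two titrations, one without ligand and one with constant ligand, were run with SNAP-549-labelled MS2 coat protein from 0.7 or 1.5 nM, doubling to 3 µM. The targets were designs transcribed by stalled E. coli RNA polymerase on Illumina sequencing-chip clusters, in 100 mM Tris-HCl pH 7.5, 80 mM KCl, 4 mM MgCl2, BSA, DTT, yeast tRNA and Tween-20. The apparent Kd is the median of filtered per-cluster binding-curve fits, with green signal normalised to red-channel RNA signal and control-cluster median Fmax.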

[1] = designed as: ON switch for flavin mononucleotide, no ligand
[2] = ligand present: flavin mononucleotide, designed as: ON switch for flavin mononucleotide
[3] = designed as: OFF switch for flavin mononucleotide, no ligand
[4] = ligand present: flavin mononucleotide, designed as: OFF switch for flavin mononucleotide

| Sequence | apparent Kd [1] | apparent Kd [2] | apparent Kd [3] | apparent Kd [4] |
| --- | --- | --- | --- | --- |
| GGUACUAUCACAGGAUAUGCUUUCCUUUGGGAAGCAGAAGGGUGUAACAUGAGGAUCACCCAUGUGGUGCCAGGGCGCGAGCCC | 137 nM | 16.7 nM | – | – |
| GCCGAUUAAGUCAGGAUAUACCUAUGGAUACAUAGGUAGAAGGGACAUGAGGAUCACCCAUGUUCCUCUACGGC | – | – | 12.9 nM | 25.8 nM |
| CCGUAAAAUGGAGGAUAUGGAGCCUUAUUGGCUCCAGAAGGUCAUAAAACAUGAGGAUCACCCAUGUCGGCGGUCAAUAGACCG | 47.9 nM | 20.2 nM | – | – |
| UAAUCGUUGCAGAAGGUUAUUUUUUUAACAUUUCUCUUAACAUGAGGAUCACCCAUGUUUUUGAUGAAGGAUAUGCAACGGUAG | – | – | 6.67 nM | 5.51 nM |
| UGCUUCGUGUAAGGAUAUGCUGCCGUUUCGGCUGCAGAAGGUACUAUAAUACAUGAGGAUCACCCAUGUCUCUCGCUUUGCGGG | 55.9 nM | 26.6 nM | – | – |
| CCUCCACAUGAGGAUCACCCAUGUCAGGAUAUCGUGUGUGCGUUUUCGGUCUUUCGCGCGAGAAGGGACGUCUG | – | – | 30.6 nM | 34.9 nM |
| AUACCACGAGGAUAUCGUCUAUUUUACAUGAGGAUCACCCAUGUUAUCUUUGUUUUGUUUCGAGAAGGCGUGUUUU | – | – | 25.1 nM | 17.1 nM |
| AAUAACAGAGGAUAUACUAUUUUAUGUGUUUAUUGUUUUAAACAUGAGGAUCACCCAUGUAGAAGGCUGAAUGA | – | – | 37.6 nM | 54.4 nM |
| GGAUAGGACAGAGGAUAUACGGCUAGGAGAUACUAGCCACUAUUCCUCACAUGAGGAUCACCCAUGUAGAAGGCUGUCCUAUCG | – | – | 16.9 nM | 109 nM |
| CGUAGGAUCCAGAAGGCAUGUACAUGAGGAUCACCCAUGUCGAAAGACAUGAGGAUAUGGAUCCUACGAAAAGUGCGAAAGCAC | 56.4 nM | 6.15 nM | – | – |
| GCAGGUCGAGGAUAUACAUGAGGAUCACCCAUGUGAUUAGCAGUCCUCGGACUGCAAUGUAGAAGGUGACCUGC | – | – | 148 nM | 501 nM |
| ACAUACUCUCGAGGAUAUCGUAUAAUUAUUAAACGAGAAGGCGAUUGUUUAUUUCUAAUACACGACAUGAGGAUCACCCAUGUA | 27.1 nM | 25.4 nM | – | – |
| UCAUUUCUGUAAGGAUAUUAAAACAUGACGAUACAUGAGGAUCACCCAUGUUAAGAAGGUACAAAUACAUAUAAUGCAAUGUUC | – | – | 15.7 nM | 14.8 nM |
| CUGAGCCUAGGAUAUACUGGCUGUAAGCUUGAUGCCUGCACACAUGAGGAUCACCCAUGUAGAAGGAGGCCAGG | – | – | 17.2 nM | 21.1 nM |
| AAUUCACAUGAGGAUCACCCAUGUCAGGAUAUGGUUUCACGUUUUUCUUUUCUUGAUUCCAGAAGGGACAGCUA | – | – | 65.6 nM | 82 nM |
| GAGGUAUUCGUAGGAUAUCCGUCGCCACCGUGUGGAGAAGGACGAACAUGAGGAUCACCCAUGUAUCAUGGUGUGGACGCUUUC | – | – | 71.5 nM | 82.8 nM |
| UUAACUCAUGUAGGAUAUGCAUGGCGAAGCUACGCAGAAGGACAUGAGGAUCACCCAUGUUCUAGCGUCUGAAUACAGAUGCAA | – | – | 53.7 nM | 303 nM |
| UGCUACAUGAGGAUCACCCAUGUAAUGUGGGAAUCGUUAGGACAGGAUAUGAUUGUAUUGUUUUUUCAGAAGGGUCAUUACUUU | – | – | 302 nM | 303 nM |
| AUUAUAUAGGUAGGAUAUAGAAUAUUAUUUUAACAUGAGGAUCACCCAUGUAACCUUAUGUGUAGCUAGAAGGACCAUUUAUUA | – | – | 78 nM | 154 nM |

| Sequence | apparent Kd [1] | apparent Kd [2] | apparent Kd [3] | apparent Kd [4] |
| --- | --- | --- | --- | --- |
| CUUUCGUGAGGAUAUGUGGCUUCGAUCGUGAAAUCGAGGCUACAGAAGGCACAUGAGGAUCACCCAUGUUCCUC | – | – | 34.3 nM | 410 nM |
| CACAGGGAUUCAGGAUAUAUUAGCCGAGGCCGCGUAGAAGGGAAAUCCUGACAUGAGGAUCACCCAUGUCGACCCGCCUUCCAC | 24.2 nM | 25.3 nM | – | – |
| GGGUAUAAACCCGUCUCCGCUCAACCAGAAGGGCACGAUAAUAUUACAUGAGGAUCACCCAUGUUGCAGGAUAUGGUGAGCCUC | 363 nM | 66.9 nM | – | – |
| AGCAUGUGAGGAUAUGUGACCCUCGUCCUAAGGACAAGGGAAUAGAAGGCACAUGAGGAUCACCCAUGUGAUGA | – | – | 54.6 nM | 168 nM |
| UUUAGUUCAGGAUAUGUAGAUUUUAACAUGAGGAUCACCCAUGUAGAUCCUGAAUUAACUACAGAAGGGAACAUUU | – | – | 19.8 nM | 88.6 nM |
| AUUAUGUAAGGAUAUCUUACAUGUGACUUCGGUCACUGUCAAGAGAAGGUACAUGAGGAUCACCCAUGUAUGAC | – | – | 14 nM | 16.3 nM |
| AAUAACAGAGGAUAUACGAAAAUAAGCGGAAACGCAAAGGGACAUGAGGAUCACCCAUGUAGAAGGCUGGAUAA | – | – | 32.6 nM | 183 nM |
| UGUCGGAGCAGAGGAUAUUACAUGAGGAUCACCCAUGUAUUAACCAAUAGCUGGAAACAGCAAUGUAAGAAGGCUGCUCCGACA | – | – | 5.11 nM | 7.87 nM |
| GCAUUGAUAACAGGAUAUAUGAGUCCUACAUGAGGAUCACCCAUGUAGGUGAUCAGCCGUGAUUAGUAGAAGGGUUAUCAAUGC | 13 nM | 5.99 nM | – | – |
| CUCAGCUCGUCAGGAUAUACGUCACUGCUUCGGCAGUGUGGUAAGAUCACAUGAGGAUCACCCAUGUAGAAGGGACGAGCUGAG | – | – | 11.5 nM | 245 nM |
| GCAAGAAUAGGAUAUACACCGUGUCAGCUUUUAUAUAUCGCACAUGAGGAUCACCCAUGUAGAAGGGUUCUCUG | – | – | 420 nM | 353 nM |
| UUAUUUAUGCAAGGAUAUCAAUUAUAUACAAAUCCAACAUGAGGAUCACCCAUGUUUUAUUUUUUUGAGAAGGUGUAUUGUCAG | 36.1 nM | 40.5 nM | – | – |
| GAUUCACAUGAGGAUCACCCAUGUGAGGAUAUCUAGGUGCGGAGGCUAAGGCCUCCAGAGAGAAGGCACAUGGC | – | – | 27.3 nM | 41.3 nM |
| UUACUCAUGUAAGGAUAUGCAGCCGAAACGGCUGCAGAAGGUACUAUAAUACAUGAGGAUCACCCAUGUCUUUUUAAUUUAGAC | 51.2 nM | 78 nM | – | – |
| GUCUUUAAGGUAGGAUAUAGUAUGAUGGUUUAAUUAGAAGGAUCUCACAUGAGGAUCACCCAUGUAAUAGGAUUACCCAUGUAU | – | – | 60.9 nM | 43.4 nM |
| UGCUAGAACCUAGGAUAUCCUGGGUUGGUGGUGCUUGAUGACCGGACAUGAGGAUCACCCAUGUAGGAGAAGGAGGUUGUUAAG | – | – | 60.6 nM | 112 nM |
| AGCUCGCGAAGAGGAUAUACAGCGGCGACCUAUCAUGACGAGCGGGUUACAUGAGGAUCACCCAUGUAGAAGGCUUCCCGACUC | – | – | 26.6 nM | 73.9 nM |
| CGCAAGUAUACAUGAGGAUCACCCAUGUAAGAUAGGGUAAUCAGAAGGUACAAUUAGAGAUAGAGUAAGGAUAUGAAAUUUGCG | 358 nM | 94.5 nM | – | – |
| UGAUAACAUGUAGGAUAUGCAGCAUUGACCACUGCAGAAGGACAUGAGGAUCACCCAUGUAUCCAUACUAUGGGAUCACGCAAU | – | – | 24 nM | 85.5 nM |

| Sequence | apparent Kd [1] | apparent Kd [2] | apparent Kd [3] | apparent Kd [4] |
| --- | --- | --- | --- | --- |
| CGUGUUCCACAGAAGGCAUGGGACACAUGAGGAUCACCCAUGUCACUGAUGAGGAUAUGUAAAAGGAGCGAGGUGCAAGAAUAG | 158 nM | 23.7 nM | – | – |
| AGCUCAAAAGUGAGGAUAUCUAGGGUCAAAUGACCGGAGAAGGCACAUGAGGAUCACCCAUGUAACGCCAUGGA | – | – | 12.9 nM | 31.6 nM |
| CAUUUCAUGUCAGGAUAUCCGCGCAGCUUCACGCACGAUAUAAGGGAGCUUGGAGAAGGGACAUGAGGAUCACCCAUGUGCCUC | – | – | 10.9 nM | 26 nM |
| AUACCACGAGGAUAUCGUCUAUUUUACAUGAGGAUCACCCAUGUUAUCUUUGUAAUGUUUCGAGAAGGCGUGUUUU | – | – | 34.2 nM | 23.9 nM |
| AUUAUAUAGAAAGGAUAUAGAAUAUUAUUUUAACAUGAGGAUCACCCAUGUAACCUUAUGUGUAGCUAGAAGGUUCAUUUAUUA | – | – | 61.8 nM | 78.1 nM |
| GUAGCAUACGGAGGAUAUGUAGGAUCCACAUGAGGAUCACCCAUGUUAAGGACAGAAGGCCGUAUGCUACAAGAGCGAAAGCUC | 10.6 nM | 12.3 nM | – | – |
| AGGUGACAUGAGGAUCACCCAUGUCAGGAUAUAUACACCGCCGGCGUGAAGCCGACGGAUAGAAGGGACAAAAU | – | – | 16.6 nM | 21.6 nM |
| GGAUAGGACAGAGGAUAUACGUGCUGGAGAUACUAGCAAAAUUUCCUCACAUGAGGAUCACCCAUGUAGAAGGCUGUCCUAUCG | – | – | 32.6 nM | 478 nM |
| GUAGAGUAAGGAUAUGUAGAAUAGGAUAGAAUGGUUAGAAUGCAGAAGGUACAUGAGGAUCACCCAUGUAAUGU | – | – | 22.1 nM | 21.1 nM |
| CUGAUGUUAGGAUAUCAGGCGCCCGCCACUGGCAAAGCGCAUGAGAAGGGACAUGAGGAUCACCCAUGUAGUAA | – | – | 28.2 nM | 47.6 nM |
| AACAGGUCAGGAUAUACAUGAGGAUCACCCAUGUAACAAGCGGAGGCGACUUCUCAAGGUAGAAGGGAUCUCCG | – | – | 19.8 nM | 18.9 nM |
| GUAGCAUACCGAGGAUAUUCUGGGCAUAAAUAAACAUGAGGAUCACCCAUGUGGCGAAAGCCUAGGGAGAAGGCGGAAUGCUAC | 14.8 nM | 13.6 nM | – | – |
| GACUUGUUAGGAUAUCUUACAUUUGCAUCAUAGCAACCAUUGGAGAAGGGACAUGAGGAUCACCCAUGUUUGGA | – | – | 31.6 nM | 31 nM |
| AUGAGGUUAGGAUAUACAUGAGGAUCACCCAUGUUGAAGGGUUAGGUAGGCGGAGCUGGUAGAAGGAACGGAGC | – | – | 57.3 nM | 36.9 nM |
| CCGGAUAUGCAGGAUAUCGUAACGGAAACGUUACGAGAAGGGUAUACAUGAGGAUCACCCAUGUGUCCUACCGG | – | – | 28.1 nM | 32.3 nM |
| GACCAGGCAGGAUAUACAUGAGGAUCACCCAUGUGUCUGCGUUGGGCACGUGAACACGGUAGAAGGGCCUUGAC | – | – | 12.2 nM | 22.9 nM |
| AUCUACCUAGGAUAUACAUGAGGAUCACCCAUGUACAGUUUCAACUAGGGAAACACACGUAGAAGGAGGUAGAU | – | – | 13.6 nM | 32.6 nM |
| UCGUGCCGGGUUACGAUCGACCCACAUGAGGAUCACCCAUGUAGAAGGACCAGCGUCGGCCCUUGGUAGGAUAUACAUGAAAUC | – | – | 106 nM | 135 nM |
